Laboratory results as given in the array DNA melting data of Ke et al. (doi:10.1101/2024.01.08.574731).

How the values were obtained:
[1] = melting temperature; fluorescence melt of hairpins on a sequencing array, two-state fit, raised by 9.35 °C to match UV melts; details: sodium 0.088 M
Outline: (§1)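 To match UV melts, fitted temperatures were raised by 9.35 °C. These fits were bootstrapped two-state models that gave melting temperature and folding enthalpy, combined by inverse variance over four replicates. The input was normalised Cy3 fluorescence of library hairpins with annealed Cy3 and quencher oligos on a sequenced MiSeq flow cell, imaged in 50 mM Na-HEPES pH 8.0, 25 mM NaCl in 2.5 °C steps up to 60 °C.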

[2] = folding enthalpy; higher = less favourable; fluorescence melt of hairpins on a sequencing array, two-state fit; details: sodium 0.088 M
Outline: as §1

## GATCGTAGCACGATC ((((((...))))))
[1]
  Tm: 56.5 °C
[2]
  folding enthalpy: -34.8 kcal/mol

## GATCGTAGGAACGATC ((((((....))))))
[1]
  Tm: 52.4 °C
[2]
  folding enthalpy: -30.9 kcal/mol

## GATCGTAGGCACGATC ((((((....))))))
[1]
  Tm: 54.2 °C
[2]
  folding enthalpy: -37 kcal/mol

## GATCGTAGGGACGATC ((((((....))))))
[1]
  Tm: 56 °C
[2]
  folding enthalpy: -31.6 kcal/mol

## GATCGTAGTACGATC ((((((...))))))
[1]
  Tm: 54.7 °C
[2]
  folding enthalpy: -29.6 kcal/mol

## GATCGTCAAACGATC ((((((...))))))
[1]
  Tm: 52.1 °C
[2]
  folding enthalpy: -31.7 kcal/mol

## GATCGTCAACACGATC ((((((....))))))
[1]
  Tm: 51.5 °C
[2]
  folding enthalpy: -32.9 kcal/mol

## GATCGTCATAACGATC ((((((....))))))
[1]
  Tm: 55 °C
[2]
  folding enthalpy: -38.8 kcal/mol

## GATCGTCCAAACGATC ((((((....))))))
[1]
  Tm: 55.2 °C
[2]
  folding enthalpy: -42.7 kcal/mol

## GATCGTCCCGACGATC ((((((....))))))
[1]
  Tm: 59.8 °C
[2]
  folding enthalpy: -43.2 kcal/mol

## GATCGTCCTAACGATC ((((((....))))))
[1]
  Tm: 55.5 °C
[2]
  folding enthalpy: -40.4 kcal/mol

## GATCGTCCTTACGATC ((((((....))))))
[1]
  Tm: 53.8 °C
[2]
  folding enthalpy: -40.7 kcal/mol

## GATCGTCTAGACGATC ((((((....))))))
[1]
  Tm: 59.7 °C
[2]
  folding enthalpy: -37.2 kcal/mol

## GATCGTCTGAACGATC ((((((....))))))
[1]
  Tm: 55.6 °C
[2]
  folding enthalpy: -39.6 kcal/mol

## GATCGTGAAGACGATC ((((((....))))))
[1]
  Tm: 57 °C
[2]
  folding enthalpy: -31.5 kcal/mol

## GATCGTGACCACGATC ((((((....))))))
[1]
  Tm: 61.3 °C
[2]
  folding enthalpy: -38.7 kcal/mol

## GATCGTGACTACGATC ((((((....))))))
[1]
  Tm: 61.2 °C
[2]
  folding enthalpy: -43.8 kcal/mol

## GATCGTGAGACGATC ((((((...))))))
[1]
  Tm: 54 °C
[2]
  folding enthalpy: -33.8 kcal/mol

## GATCGTGAGGACGATC ((((((....))))))
[1]
  Tm: 53.5 °C
[2]
  folding enthalpy: -34.1 kcal/mol

## GATCGTGATCACGATC ((((((....))))))
[1]
  Tm: 58.2 °C
[2]
  folding enthalpy: -53 kcal/mol

## GATCGTGCAACGATC ((((((...))))))
[1]
  Tm: 67.8 °C
[2]
  folding enthalpy: -41 kcal/mol

## GATCGTGCCAACGATC ((((((....))))))
[1]
  Tm: 66.6 °C
[2]
  folding enthalpy: -29.7 kcal/mol

## GATCGTGCGCACGATC ((((((....))))))
[1]
  Tm: 64.6 °C
[2]
  folding enthalpy: -51.2 kcal/mol

## GATCGTGGAAACGATC ((((((....))))))
[1]
  Tm: 61 °C
[2]
  folding enthalpy: -32.5 kcal/mol

## GATCGTGGCCACGATC ((((((....))))))
[1]
  Tm: 62.5 °C
[2]
  folding enthalpy: -62.6 kcal/mol

## GATCGTGGCTACGATC ((((((....))))))
[1]
  Tm: 59 °C
[2]
  folding enthalpy: -39.3 kcal/mol

## GATCGTGGGCACGATC ((((((....))))))
[1]
  Tm: 56.8 °C
[2]
  folding enthalpy: -40.1 kcal/mol

## GATCGTGGGTACGATC ((((((....))))))
[1]
  Tm: 55.3 °C
[2]
  folding enthalpy: -37.6 kcal/mol

## GATCGTGGTACGATC ((((((...))))))
[1]
  Tm: 58.2 °C
[2]
  folding enthalpy: -34.7 kcal/mol

## GATCGTGGTTACGATC ((((((....))))))
[1]
  Tm: 58.3 °C
[2]
  folding enthalpy: -40.3 kcal/mol

## GATCGTGTAACGATC ((((((...))))))
[1]
  Tm: 63.5 °C
[2]
  folding enthalpy: -48.1 kcal/mol

## GATCGTGTATACGATC ((((((....))))))
[1]
  Tm: 62.1 °C
[2]
  folding enthalpy: -46 kcal/mol

## GATCGTGTCCACGATC ((((((....))))))
[1]
  Tm: 60.3 °C
[2]
  folding enthalpy: -45.8 kcal/mol

## GATCGTGTTACGATC ((((((...))))))
[1]
  Tm: 56.9 °C
[2]
  folding enthalpy: -35.6 kcal/mol

## GATCGTGTTGACGATC ((((((....))))))
[1]
  Tm: 57.4 °C
[2]
  folding enthalpy: -29.3 kcal/mol

## GATCGTGTTTACGATC ((((((....))))))
[1]
  Tm: 57.5 °C
[2]
  folding enthalpy: -41.4 kcal/mol

## GATCGTTAATACGATC ((((((....))))))
[1]
  Tm: 54.6 °C
[2]
  folding enthalpy: -36.3 kcal/mol

## GATCGTTACACGATC ((((((...))))))
[1]
  Tm: 58.4 °C
[2]
  folding enthalpy: -36.1 kcal/mol

## GATCGTTAGAACGATC ((((((....))))))
[1]
  Tm: 55.2 °C
[2]
  folding enthalpy: -34.7 kcal/mol

## GATCGTTAGCACGATC ((((((....))))))
[1]
  Tm: 51.4 °C
[2]
  folding enthalpy: -32.3 kcal/mol

## GATCGTTAGGACGATC ((((((....))))))
[1]
  Tm: 55.2 °C
[2]
  folding enthalpy: -37.9 kcal/mol

## GATCGTTAGTACGATC ((((((....))))))
[1]
  Tm: 53.2 °C
[2]
  folding enthalpy: -47.3 kcal/mol

## GATCGTTATCACGATC ((((((....))))))
[1]
  Tm: 52.7 °C
[2]
  folding enthalpy: -42 kcal/mol

## GATCGTTGCACGATC ((((((...))))))
[1]
  Tm: 60.7 °C
[2]
  folding enthalpy: -38.6 kcal/mol

## GATCGTTGCGACGATC ((((((....))))))
[1]
  Tm: 60.7 °C
[2]
  folding enthalpy: -41.2 kcal/mol

## GATCGTTGGACGATC ((((((...))))))
[1]
  Tm: 54.8 °C
[2]
  folding enthalpy: -35.1 kcal/mol

## GATCGTTGTCACGATC ((((((....))))))
[1]
  Tm: 54.9 °C
[2]
  folding enthalpy: -40.9 kcal/mol

## GATCGTTTTTACGATC ((((((....))))))
[1]
  Tm: 56.9 °C
[2]
  folding enthalpy: -44.7 kcal/mol

## GATCTAAAATAGATC ((((((...))))))
[1]
  Tm: 38.6 °C
[2]
  folding enthalpy: -17.1 kcal/mol

## GATCTAAAGATAGATC ((((((....))))))
[1]
  Tm: 30.6 °C
[2]
  folding enthalpy: -16.5 kcal/mol

## GATCTAACAGTAGATC ((((((....))))))
[1]
  Tm: 36.5 °C
[2]
  folding enthalpy: -15.6 kcal/mol

## GATCTAACATAGATC ((((((...))))))
[1]
  Tm: 39.5 °C
[2]
  folding enthalpy: -33.1 kcal/mol

## GATCTAACCTTAGATC ((((((....))))))
[1]
  Tm: 42.2 °C
[2]
  folding enthalpy: -39.6 kcal/mol

## GATCTAAGATAGATC ((((((...))))))
[1]
  Tm: 37.9 °C
[2]
  folding enthalpy: -20.6 kcal/mol

## GATCTAAGCGTAGATC ((((((....))))))
[1]
  Tm: 36.9 °C
[2]
  folding enthalpy: -27 kcal/mol

## GATCTAAGGTTAGATC ((((((....))))))
[1]
  Tm: 39.3 °C
[2]
  folding enthalpy: -31.6 kcal/mol

## GATCTAATATAGATC ((((((...))))))
[1]
  Tm: 38.8 °C
[2]
  folding enthalpy: -28.6 kcal/mol

## GATCTAATCGTAGATC ((((((....))))))
[1]
  Tm: 36.1 °C
[2]
  folding enthalpy: -13.7 kcal/mol

## GATCTAATCTAGATC ((((((...))))))
[1]
  Tm: 38.8 °C
[2]
  folding enthalpy: -28.2 kcal/mol

## GATCTAATGGTAGATC ((((((....))))))
[1]
  Tm: 35.4 °C
[2]
  folding enthalpy: -27 kcal/mol

## GATCTAATTTAGATC ((((((...))))))
[1]
  Tm: 41.4 °C
[2]
  folding enthalpy: -30.8 kcal/mol

## GATCTACAAGTAGATC ((((((....))))))
[1]
  Tm: 48.2 °C
[2]
  folding enthalpy: -34.2 kcal/mol

## GATCTACAGTAGATC ((((((...))))))
[1]
  Tm: 39.3 °C
[2]
  folding enthalpy: -38.7 kcal/mol

## GATCTACAGTTAGATC ((((((....))))))
[1]
  Tm: 38.3 °C
[2]
  folding enthalpy: -29.3 kcal/mol

## GATCTACATCTAGATC ((((((....))))))
[1]
  Tm: 36.8 °C
[2]
  folding enthalpy: -30.7 kcal/mol

## GATCTACCAATAGATC ((((((....))))))
[1]
  Tm: 38.1 °C
[2]
  folding enthalpy: -25.6 kcal/mol

## GATCTACCCGTAGATC ((((((....))))))
[1]
  Tm: 50.8 °C
[2]
  folding enthalpy: -42.1 kcal/mol

## GATCTACCCTAGATC ((((((...))))))
[1]
  Tm: 40.7 °C
[2]
  folding enthalpy: -24.7 kcal/mol

## GATCTACCGGTAGATC ((((((....))))))
[1]
  Tm: 53.2 °C
[2]
  folding enthalpy: -43.4 kcal/mol

## GATCTACGGTTAGATC ((((((....))))))
[1]
  Tm: 37.8 °C
[2]
  folding enthalpy: -30.3 kcal/mol

## GATCTACGTTAGATC ((((((...))))))
[1]
  Tm: 38.3 °C
[2]
  folding enthalpy: -24.8 kcal/mol

## GATCTACTACTAGATC ((((((....))))))
[1]
  Tm: 37.5 °C
[2]
  folding enthalpy: -31.4 kcal/mol
